Experimental data reported in ChEMBL document CHEMBL4229351, “Design, synthesis and anticancer evaluation of novel spirobenzo[h]chromene and spirochromane derivatives with dual EGFR and B-RAF inhibitory activities” (Eur J Med Chem, 2018).

Legend:
[1] = test system: HT-29; experiment: Anticancer activity against human HT-29 cells assessed as reduction in cell viability after 96 hrs by MTT assay; format: functional, cell-based; settings: HT-29, 96 h
Outline: (§1)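 Cancer lines grown in RPMI with 10% FBS and 1% penicillin/streptomycin, 37 C, humidified 5% CO2. Cells exposed to test agents or vehicle in RPMI/10% FBS for 96 h; viability read by MTT; IC50 as mean ± S.D., n = 6.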

[2] = test system: MCF7; experiment: Anticancer activity against human MCF7 cells assessed as reduction in cell viability after 96 hrs by MTT assay; format: functional, cell-based; settings: MCF7, 96 h; outline: as §1
[3] = test system: A549; experiment: Anticancer activity against human A549 cells assessed as reduction in cell viability after 96 hrs by MTT assay; format: functional, cell-based; settings: A549, 96 h; outline: as §1
[4] = Cytotoxicity against human F180 cells assessed as reduction in cell viability after 96 hrs by MTT assay; format: cell-based; settings: F180, 96 h
Outline: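 F180 normal fibroblasts kept in MEM with 10% FBS and 1% penicillin/streptomycin at 37 C, humidified 5% CO2. Treated with test agents or vehicle in MEM/10% FBS for 96 h; viability by MTT; IC50 reported as mean ± S.D. (n = 6).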

[5] = species on record: Sus scrofa; experiment: Inhibition of porcine brain tubulin polymerization assessed as tubulin polymerization level by measuring arbitary units at 3 uM by fluorescence analysis

| Structure (SMILES) | IC50 [1] [µM] | IC50 [2] [µM] | IC50 [3] [µM] | Activity [5] [a.u.] | IC50 [4] [µM] |
| --- | --- | --- | --- | --- | --- |
| C#Cc1cccc(Nc2ncnc3cc(OCCOC)c(OCCOC)cc23)c1 [ERLOTINIB] | > 20 | > 20 | 17.3 | – | – |
| CN1CCN(C(=S)N/N=C2\CC3(CCCCC3)Oc3c2ccc2ccccc32)CC1 | 8.17 | 11.7 | 10.6 | – | – |
| S=C(N/N=C1\CC2(CCCCC2)Oc2c1ccc1ccccc21)NC1CCCCC1 | 7.44 | 15.1 | 9.14 | – | – |
| S=C(N/N=C1\CC2(CCCCC2)Oc2c1ccc1ccccc21)N1CCNCC1 | 8.34 | 14.2 | 12 | – | – |
| CSC(=S)N/N=C1\CC2(CCCCC2)Oc2c1ccc1ccccc21 | 4.13 | 5.1 | 3.99 | – | > 40 |
| S=C(N/N=C1\CC2(CCCCC2)Oc2c1ccc1ccccc21)N1CCCCC1 | 6.77 | 13.3 | 11.4 | – | – |
| CC[C@]1(O)C[C@H]2CN(CCc3c([nH]c4ccccc34)[C@@](C(=O)OC)(c3cc4c(cc3OC)N(C=O)[C@H]3[C@@](O)(C(=O)OC)[C@H](OC(C)=O)[C@]5(CC)C=CCN6CC[C@]43[C@@H]65)C2)C1 | – | – | – | 747 | – |
| S=C(N/N=C1\CC2(CCCCC2)Oc2c1ccc1ccccc21)N1CCOCC1 | 9.31 | 11.9 | 10.1 | – | – |
| CNC(=O)c1cc(Oc2ccc(NC(=O)Nc3ccc(Cl)c(C(F)(F)F)c3)cc2)ccn1 [SORAFENIB] | 3.97 | 3.64 | 6.21 | – | > 40 |
| CC(=O)O[C@@]12CO[C@@H]1C[C@H](O)[C@@]1(C)C(=O)[C@H](O)C3=C(C)[C@@H](OC(=O)[C@H](O)[C@@H](NC(=O)OC(C)(C)C)c4ccccc4)C[C@@](O)([C@@H](OC(=O)c4ccccc4)[C@H]21)C3(C)C | – | – | – | 4820 | – |

The next lines start with results.

| IC50 [1] [µM] | IC50 [2] [µM] | IC50 [3] [µM] | Activity [5] [a.u.] | Structure (SMILES) | IC50 [4] [µM] |
| --- | --- | --- | --- | --- | --- |
| 7.09 | 9.07 | 8.35 | – | Cc1ccc(NC(=O)N/N=C2\CC3(CCCCC3)Oc3c2ccc2ccccc32)cc1 | – |
| 8.34 | 12.1 | 12.4 | – | O=C1c2ccccc2C(=O)N1/N=C1\CC2(CCCCC2)Oc2c1ccc1ccccc21 | – |
| 7.67 | 5.11 | 11.1 | – | O=C1Nc2ccccc2/C1=N/N=C1\CC2(CCCCC2)Oc2c1ccc1ccccc21 | > 40 |
| 4.74 | 12 | 8.15 | – | O=C(N/N=C1\CC2(CCCCC2)Oc2c1ccc1ccccc21)Nc1ccccc1 | – |
| 9.97 | 9.74 | 12.9 | – | N/N=C1\CC2(CCCCC2)Oc2c1ccc1ccccc21 | – |
| 7.37 | 15 | 9.54 | – | O=C(N/N=C1\CC2(CCCCC2)Oc2c1ccc1ccccc21)Nc1ccc(Cl)cc1 | – |
| 6.15 | 10.7 | 10.6 | – | O=C1CC2(CCCCC2)Oc2c1ccc1ccccc21 | – |
